Test results: ChEMBL document CHEMBL4387722

Columns and labels:
[1] = biological target: T1, Phosphotyrosine protein phosphatase (Mycobacterium tuberculosis, UniProt A0A045ISB3); assay: Inhibition of Mycobacterium tuberculosis His-tagged PtpB expressed in Escherichia coli Rosetta 2 (DE3) using pNPP as substrate after 30 mins by spectrophotometric method
T1 sequence (A0A045ISB3 whole entry): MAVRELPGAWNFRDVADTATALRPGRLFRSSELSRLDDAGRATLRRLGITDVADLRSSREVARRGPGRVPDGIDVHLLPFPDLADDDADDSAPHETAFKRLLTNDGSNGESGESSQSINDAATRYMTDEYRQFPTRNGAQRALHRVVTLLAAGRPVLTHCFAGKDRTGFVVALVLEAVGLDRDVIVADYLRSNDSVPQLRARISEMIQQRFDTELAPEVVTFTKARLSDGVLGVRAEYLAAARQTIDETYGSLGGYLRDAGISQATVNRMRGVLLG

[2] = biological target: T2, Tyrosine-protein phosphatase non-receptor type 1 (Homo sapiens, UniProt P18031); assay: Inhibition of human PTPN1 expressed in Escherichia coli Rosetta 2 (DE3) using pNPP as substrate after 45 mins by spectrophotometric method
T2 sequence (P18031 whole entry): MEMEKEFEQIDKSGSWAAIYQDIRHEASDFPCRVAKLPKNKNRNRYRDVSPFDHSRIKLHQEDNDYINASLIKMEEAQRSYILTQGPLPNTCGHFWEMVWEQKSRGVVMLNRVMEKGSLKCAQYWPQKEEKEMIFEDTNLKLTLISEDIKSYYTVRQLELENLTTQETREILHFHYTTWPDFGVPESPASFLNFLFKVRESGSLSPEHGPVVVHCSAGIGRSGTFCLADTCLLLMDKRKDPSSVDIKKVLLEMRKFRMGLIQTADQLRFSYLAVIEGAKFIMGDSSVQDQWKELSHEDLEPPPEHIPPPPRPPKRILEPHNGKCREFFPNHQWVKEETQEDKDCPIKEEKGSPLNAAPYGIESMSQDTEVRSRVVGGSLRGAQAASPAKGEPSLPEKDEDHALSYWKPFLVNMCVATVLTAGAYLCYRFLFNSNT

[3] = biological target: T3, Tyrosine-protein phosphatase non-receptor type 2 (Homo sapiens, UniProt P17706); assay: Inhibition of human PTPN2 expressed in Escherichia coli Rosetta 2 (DE3) using pNPP as substrate after 45 mins by spectrophotometric method
T3 sequence (P17706 whole entry): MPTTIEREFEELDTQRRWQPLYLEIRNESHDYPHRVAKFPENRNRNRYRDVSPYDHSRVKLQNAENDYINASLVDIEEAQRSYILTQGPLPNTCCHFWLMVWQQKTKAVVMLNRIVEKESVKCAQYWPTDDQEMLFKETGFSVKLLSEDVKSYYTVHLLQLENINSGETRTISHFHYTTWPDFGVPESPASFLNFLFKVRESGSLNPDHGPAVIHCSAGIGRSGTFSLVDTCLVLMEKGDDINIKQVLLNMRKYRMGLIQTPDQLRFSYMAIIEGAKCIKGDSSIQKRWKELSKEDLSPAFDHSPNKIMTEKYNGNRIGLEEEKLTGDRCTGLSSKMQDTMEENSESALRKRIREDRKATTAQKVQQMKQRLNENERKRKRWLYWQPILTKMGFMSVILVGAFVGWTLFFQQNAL

[4] = biological target: T4, Tyrosine-protein phosphatase non-receptor type 5 (Homo sapiens, UniProt P54829); assay: Inhibition of human PTPN5 expressed in Escherichia coli Rosetta 2 (DE3) using pNPP as substrate after 45 mins by spectrophotometric method
T4 sequence (P54829 whole entry): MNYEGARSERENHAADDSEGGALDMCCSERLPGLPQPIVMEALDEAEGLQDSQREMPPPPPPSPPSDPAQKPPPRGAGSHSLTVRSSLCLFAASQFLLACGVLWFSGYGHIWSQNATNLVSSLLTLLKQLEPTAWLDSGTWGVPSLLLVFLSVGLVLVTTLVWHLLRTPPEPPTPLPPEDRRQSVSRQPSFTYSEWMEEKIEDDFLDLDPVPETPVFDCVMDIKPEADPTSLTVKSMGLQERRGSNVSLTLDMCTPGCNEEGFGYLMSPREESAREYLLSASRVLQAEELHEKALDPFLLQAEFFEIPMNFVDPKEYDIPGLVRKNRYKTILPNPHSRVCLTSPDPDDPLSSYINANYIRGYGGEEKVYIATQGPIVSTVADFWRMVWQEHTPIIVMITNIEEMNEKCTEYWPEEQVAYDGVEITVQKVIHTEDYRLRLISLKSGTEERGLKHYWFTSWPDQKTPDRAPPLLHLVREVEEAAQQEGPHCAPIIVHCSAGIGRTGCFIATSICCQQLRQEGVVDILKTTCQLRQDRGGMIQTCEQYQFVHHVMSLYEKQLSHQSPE

[5] = system: Mycobacterium tuberculosis; assay: Antitubercular activity against Mycobacterium tuberculosis H37Rv after 5 days at 200 uM relative to control; format: functional; conditions: 120 h
Method in brief: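 M. tuberculosis grown in liquid culture with compound at a fixed 200 μM for 5 days. Growth inhibition expressed as percent of control.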

[6] = Inhibition of refolded rhodanese (unknown origin) preincubated with Escherichia coli GroEL/GroES for 60 mins by measuring rhodanese enzyme activity followed by compound addition by Fe(SCN)3 dye based spectrometric analysis; set-up: species or system Homo sapiens
[7] = biological target: T5, Malate dehydrogenase, mitochondrial (Sus scrofa, UniProt P00346); assay: Inhibition of refolded pig heart mitochondrial MDH preincubated with Escherichia coli GroEL/GroES for 45 mins using sodium mesoxalate as substrate followed by compound addition and measured after 20 to 30 mins by spectrometric analysis
T5 sequence (P00346 whole entry): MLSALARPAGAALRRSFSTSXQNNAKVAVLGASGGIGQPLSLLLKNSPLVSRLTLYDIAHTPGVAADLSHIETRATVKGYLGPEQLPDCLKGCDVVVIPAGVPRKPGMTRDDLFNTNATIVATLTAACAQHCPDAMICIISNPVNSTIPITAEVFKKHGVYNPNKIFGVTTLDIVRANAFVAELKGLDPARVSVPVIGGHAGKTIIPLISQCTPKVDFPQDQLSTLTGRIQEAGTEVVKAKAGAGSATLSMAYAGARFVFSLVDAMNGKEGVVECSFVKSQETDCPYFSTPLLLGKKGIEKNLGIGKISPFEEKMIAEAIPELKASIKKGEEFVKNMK

E. coli GroEL/ES [8] = biological target: T6, E. coli GroEL/ES (Escherichia coli, UniProt P0A6F5); assay: Inhibition of Escherichia coli GroEL expressed in Escherichia coli DH5alpha/Escherichia coli GroES expressed in Escherichia coli BL21 (DE3) assessed as reduction in GroEL/GroES-mediated denatured rhodanese refolding by measuring rhodanese enzyme activity after 45 mins by Fe(SCN)3 dye based spectrometric analysis
E. coli GroEL/ES [9] = biological target: T6, E. coli GroEL/ES; assay: Inhibition of Escherichia coli GroEL expressed in Escherichia coliDH5alpha/Escherichia coli GroES expressed in Escherichia coli BL21 (DE3) assessed as reduction in GroEL/GroES-mediated denatured pig heart mitochondrial MDH refolding by measuring MDH enzyme activity using sodium mesoxalate as substrate after 20 to 40 mins by spectrometric analysis
HSP60/HSP10 = HSP60/HSP10 (Homo sapiens, UniProt P10809); assay: Inhibition of human HSP60 expressed in Escherichia coli Rosetta 2(DE3)/human HSP10 expressed in Escherichia coli Rosetta 2(DE3) pLysS cells assessed as reduction in HSP60/HSP10-mediated denatured pig heart mitochondrial MDH refolding by measuring MDH enzyme activity using sodium mesoxalate as substrate after 40 to 60 mins by spectrometric analysis
[10] = Cytotoxicity against human THLE3 cells assessed as reduction in cell viability after 48 hrs by Alamar blue assay; format: cell-based
Method in brief: (§1)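 Alamar Blue viability read-out. Human liver (THLE-3) and kidney (HEK 293) cells incubated with compound for 48 h. Tested in dose-response to derive CC50.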

[11] = Cytotoxicity against human HEK293 cells assessed as reduction in cell viability after 48 hrs by Alamar blue assay; format: cell-based; method in brief: as §1

T6 sequence (P0A6F5 whole entry, looked up): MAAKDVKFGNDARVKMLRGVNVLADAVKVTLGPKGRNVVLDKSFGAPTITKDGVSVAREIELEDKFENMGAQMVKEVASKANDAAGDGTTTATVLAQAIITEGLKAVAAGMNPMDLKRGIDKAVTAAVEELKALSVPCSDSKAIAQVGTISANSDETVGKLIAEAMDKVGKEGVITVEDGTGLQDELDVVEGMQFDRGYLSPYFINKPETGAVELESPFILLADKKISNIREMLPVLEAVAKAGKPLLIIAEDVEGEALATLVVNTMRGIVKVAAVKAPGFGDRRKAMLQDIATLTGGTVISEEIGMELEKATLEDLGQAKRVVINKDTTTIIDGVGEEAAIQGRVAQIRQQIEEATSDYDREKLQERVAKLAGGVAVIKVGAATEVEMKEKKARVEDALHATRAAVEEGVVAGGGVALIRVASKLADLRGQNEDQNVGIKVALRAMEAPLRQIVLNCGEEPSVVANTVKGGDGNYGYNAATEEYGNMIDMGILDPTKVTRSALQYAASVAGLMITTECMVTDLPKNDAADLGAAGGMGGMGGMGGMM
HSP60/HSP10, sequence (P10809 whole entry): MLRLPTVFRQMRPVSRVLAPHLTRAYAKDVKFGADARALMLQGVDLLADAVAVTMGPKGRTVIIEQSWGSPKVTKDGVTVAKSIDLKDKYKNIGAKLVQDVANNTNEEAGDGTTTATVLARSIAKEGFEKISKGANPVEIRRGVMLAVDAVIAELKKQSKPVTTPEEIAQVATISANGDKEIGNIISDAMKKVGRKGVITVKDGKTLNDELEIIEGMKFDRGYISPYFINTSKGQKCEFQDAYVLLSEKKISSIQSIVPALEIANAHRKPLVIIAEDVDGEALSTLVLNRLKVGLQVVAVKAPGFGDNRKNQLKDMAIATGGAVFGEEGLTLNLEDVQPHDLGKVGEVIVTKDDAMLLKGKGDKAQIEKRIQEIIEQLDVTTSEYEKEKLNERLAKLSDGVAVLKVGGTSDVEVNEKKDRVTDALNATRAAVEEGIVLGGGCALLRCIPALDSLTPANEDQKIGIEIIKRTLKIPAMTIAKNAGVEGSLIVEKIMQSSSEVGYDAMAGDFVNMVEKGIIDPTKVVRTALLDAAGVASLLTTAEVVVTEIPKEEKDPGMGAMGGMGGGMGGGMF
HSP60/HSP10, sequence (P61604 whole entry, further chain): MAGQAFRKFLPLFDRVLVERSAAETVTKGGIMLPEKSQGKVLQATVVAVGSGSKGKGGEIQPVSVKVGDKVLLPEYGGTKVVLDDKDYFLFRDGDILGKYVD

SMILES | IC50 [1] [µM] | IC50 [2] [µM] | IC50 [3] [µM] | IC50 [4] [µM] | inhibition at 200 µM [5] [%] | IC50 [6] [µM] | IC50 [7] [µM] | IC50 (E. coli GroEL/ES [8]) [µM] | IC50 (E. coli GroEL/ES [9]) [µM] | IC50 (HSP60/HSP10) [µM] | CC50 at 48 h [10] [µM] | CC50 at 48 h [11] [µM]
Cc1cccc(S(=O)(=O)Nc2ccc(-c3nc4ccccc4o3)cc2)c1 | 40 | 37 | 40 | 28 | 13 | > 100 | > 63 | 165 | 92 | > 100 | 81 | > 100
O=[N+]([O-])c1cc(S(=O)(=O)Nc2ccc3oc(-c4ccccc4)nc3c2)ccc1Cl | 33 | 35 | 40 | 32 | 1 | > 100 | > 63 | 18 | 16 | 17 | 25 | 90
O=S(=O)(Nc1ccc(-c2nc3ccccc3o2)cc1)c1ccc(Cl)c(C(F)(F)F)c1 | 29 | 28 | 28 | 34 | 18 | > 100 | > 63 | 67 | 23 | 12 | 81 | 69
O=S(=O)(Nc1ccc2oc(-c3ccccc3)nc2c1)c1cccc(C(F)(F)F)c1 | 77 | 83 | 76 | 45 | 41 | > 100 | > 63 | 180 | 95 | > 100 | 58 | > 100
O=S(=O)(Nc1ccc2oc(-c3ccccc3)nc2c1)c1ccccc1Cl | 50 | 40 | 42 | 35 | 13 | > 100 | > 63 | 103 | 90 | > 100 | 43 | 73
COc1ccccc1S(=O)(=O)Nc1ccc2oc(-c3ccccc3)nc2c1 | 67 | 37 | 34 | 38 | 3 | > 100 | > 63 | 89 | 85 | > 100 | 29 | 41
COc1ccc(Cl)cc1S(=O)(=O)Nc1ccc(-c2nc3ccccc3o2)cc1 | 29 | 21 | 28 | 37 | 0 | > 100 | > 63 | 83 | 59 | > 100 | 42 | 75
